This note sets out measurements from ChEMBL document CHEMBL1134841, “Antimalarial alkoxylated and hydroxylated chalcones [corrected]: structure-activity relationship analysis” (J Med Chem, 2001).

The test system of experiment [1] is Mus musculus. Kind of experiment: Ratio of average life span of compound-treated mice (100 mg/kg, ip, 3 days) to that of mice receiving DMSO (T/C-untreated). The experiment is classed as functional. In a few lines:
(§1)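 Swiss albino mice (male, 4 weeks, ~25 g) inoculated ip with 10^7 P. berghei ANKA parasitized erythrocytes (day 0). Test compound 100 mg/kg/day ip in DMSO, days 1–3, three mice per compound. Control infected groups: DMSO or 4'-butoxy-2,4-dimethoxychalcone (100 mg/kg in DMSO, ip, days 1–3), or chloroquine (52 mg/kg ip in 0.5% Tween buffer pH 7.4, day 1). Survival followed; ratio of mean life spans.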

Experiment [2] deals with Plasmodium falciparum. Kind of experiment: Inhibition of [3H]hypoxanthine incorporation in Plasmodium falciparum K1. The experiment is classed as functional, organism-based. As to conditions: Plasmodium falciparum, 48 h. In short, it runs like this:
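K1 (chloroquine-resistant) parasites cultured in RPMI-1640 with 5% sodium bicarbonate and 10% type O human serum. DMSO stocks were serially diluted 10-fold in medium, covering a 10^6-fold range. Infected erythrocytes at 1–2% parasitemia and 1.5% hematocrit were incubated at 37 °C in a candle jar for 24 h. [3H]hypoxanthine was then added for a further 24 h, cells harvested and scintillation counted. IC50 from nonlinear logistic fit versus untreated control.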

Experiment [3] is described as follows: Ratio of average life span of compound-treated mice (100 mg/kg, ip, 3 days) to that of mice treated with chloroquine (T/C-CQ). The experiment is classed as functional. In a few lines: as §1
Experiment [4] deals with Mus musculus. Kind of experiment: Ratio of average life span of compound-treated mice (100 mg/kg, ip, 3 days) to that of mice treated with 4''-butoxy-2,4-dimethoxychalcone (comp.41). In kind it is functional. In short, it runs like this:
as §1

On to `COc1ccc(C(=O)/C=C/c2ccc(Cl)cc2Cl)c(OC)c1OC`, for which the T/C untreated in experiment [1] is reported as 0.94. For the same compound, the IC50 – broadly, the concentration that gives 50% inhibition – in experiment [2] stood at 5.4 µM. The T/C-CQ in experiment [3] worked out at 0.48. Moreover, the “T/C 41” value in experiment [4] was 0.94.
For the compound `COc1ccc(C(=O)/C=C/c2cnc3ccccc3c2)cc1`, the T/C untreated in experiment [1] is listed as 0.98. In experiment [2], this compound gave an IC50 of 4.8 µM. The T/C-CQ in experiment [3] was 0.49. Also, the “T/C 41” value in experiment [4] was determined as 1.03.
On the same counts, the results for `COc1ccc(C(=O)/C=C/c2ccc(Cl)c(Cl)c2)c(OC)c1OC` are 1.47, 14.5 µM, 0.8 and 1.53.
For the compound `COc1ccc(C(=O)/C=C/c2ccc(F)cc2F)c(OC)c1`, the T/C untreated in experiment [1] was 1.04. In addition, the midpoint of inhibition in experiment [2], the IC50, lay at 6.2 µM. The T/C-CQ in experiment [3] was determined as 0.52. The “T/C 41” value in experiment [4] was determined as 1.04.
As to `COc1ccc(C(=O)/C=C/c2cnc3ccccc3c2)c(OC)c1`, the T/C untreated in experiment [1] turned out to be 1.29. Further, in experiment [2], 2.2 µM corresponded to half-maximal inhibition (IC50). Moreover, the T/C-CQ in experiment [3] was 0.65. The “T/C 41” value in experiment [4] is reported as 1.29.
As to `O=C(/C=C/c1ccc(Cl)cc1Cl)c1ccc(O)cc1O`, the T/C untreated in experiment [1] was found to be 1.32. Besides, 68.5 µM corresponded to half-maximal inhibition in experiment [2] (IC50). Besides, in experiment [3], the T/C-CQ is listed as 0.94. Also, the “T/C 41” value in experiment [4] amounted to 1.36.
As to `CCc1ccc(/C=C/C(=O)c2ccc(OC)cc2OC)cc1`, in experiment [1], the T/C untreated was found to be 2.33. Moreover, the midpoint of inhibition in experiment [2], the IC50, lay at 2.4 µM. The T/C-CQ in experiment [3] stood at 1.18. In addition, the “T/C 41” value in experiment [4] was found to be 2.33.
Turning to `COc1ccc(C(=O)/C=C/c2ccc(F)cc2)c(OC)c1OC`, in experiment [1], the T/C untreated was found to be 1.37. In addition, the IC50 in experiment [2] is 9.5 µM. Also, the T/C-CQ in experiment [3] came out at 0.69. The “T/C 41” value in experiment [4] is on record as 1.37.
On to `COc1ccc(C(=O)/C=C/c2ccc(C(F)(F)F)cc2)c(OC)c1OC`, for which the T/C untreated in experiment [1] is given as 1.46. The compound further displayed a 50% inhibitory concentration (IC50) in experiment [2] of 3 µM. Moreover, the T/C-CQ in experiment [3] was determined as 0.74. Moreover, the “T/C 41” value in experiment [4] stood at 1.46.
For the compound `COc1ccc(/C=C/C(=O)c2ccc(OC)cc2OC)c(OC)c1`, in experiment [1], the T/C untreated came to 0.98. Moreover, in experiment [2], the IC50 amounted to 2.1 µM. For the same compound, the T/C-CQ in experiment [3] turned out to be 0.5. Further, the “T/C 41” value in experiment [4] was determined as 0.98.
With `O=C(/C=C/c1ccc(F)cc1F)c1ccc(O)cc1O`, in experiment [1], the T/C untreated turned out to be 1.73. In experiment [2], this compound yielded an IC50 of 16 µM. For the same compound, the T/C-CQ in experiment [3] is on record as 1.23. Besides, the “T/C 41” value in experiment [4] is on record as 1.78.
Consider `COc1ccc(C(=O)/C=C/c2ccc(F)cc2)cc1`, for which the T/C untreated in experiment [1] worked out at 2.2. The compound also yielded a 50% inhibitory concentration (IC50) in experiment [2] of 14.4 µM. Besides, in experiment [3], the T/C-CQ is 1.22. In experiment [4], the “T/C 41” value worked out at 1.83.
